From PubChem BioAssay AID493091 (Sanford-Burnham Center for Chemical Genomics, 2011)
Screen size: about 340,000 compounds; about 3,000 (0.88%) were called active. What follows is part of a selection rich in actives, with near analogues and random picks from the rest. Values without a mark were called inactive.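 The calls were made as follows: active = inhibition above about 50% at 20 µM (limit read from the data); inactive = the rest.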

Each compound was assayed against Carboxy-terminal domain RNA polymerase II polypeptide A small phosphatase 1 (Homo sapiens) (UniProt Q9GZU7) (assay: inhibition of human SCP1 dephosphorylation activity – biochemical, colorimetric, uHTS, primary screen (AID 493091;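 also: plate controls were DMSO wells with enzyme for no effect and wells lacking enzyme for full effect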)). Settings: Recombinant Scp1, phosphopeptide, malachite green phosphate absorbance; at 20 µM; hits give high values.
Carboxy-terminal domain RNA polymerase II polypeptide A small phosphatase 1 (Homo sapiens), sequence (Q9GZU7 76-261 limits assumed): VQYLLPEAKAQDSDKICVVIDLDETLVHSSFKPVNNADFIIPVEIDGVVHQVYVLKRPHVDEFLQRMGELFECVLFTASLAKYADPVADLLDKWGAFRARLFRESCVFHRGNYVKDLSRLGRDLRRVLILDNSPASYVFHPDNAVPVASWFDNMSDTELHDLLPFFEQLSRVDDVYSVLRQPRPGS
In short: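 Incubation: 45 min enzyme reaction at room temperature / System: truncated SCP-1 phosphatase (76-261aa) / Reagent: Phospho 17-mer peptide substrate / Buffer or medium: Acidic Tris acetate buffer with magnesium and detergent / Signal: absorbance at 630 nm / Doses: one concentration, 20 µM, with 1.0% DMSO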

SMILES | inhibition
CC(C)OC(=O)CN1CCN(c2ccc(Cl)cc2)CC1 | 4.48%
Cc1cc(C)cc(C(=O)NC2C(=O)N3C(C(=O)O)=C(CSc4nnc(C)s4)CSC23)c1 (stereo not drawn) | 4.73%
CCc1nnc(SCc2cccc(F)c2)nc1CC | -10.3%
CCCCCN1CC(O)=C(c2ccccc2)C1=N | -2.2%
Cc1nc2cc(NC(=O)CSc3nc4c(C)cccc4cc3C#N)ccc2s1 | 20.8%
O=C(Oc1ccc(-c2nc(-c3ccccn3)no2)cc1)c1ccccc1 | 7.66%
Cc1ccn2c(=O)nc(SCC(=O)NCc3ccc4c(c3)OCO4)nc2c1 | 73.6% (active)
S=C(NCc1ccco1)NCc1ccccc1Cl | -4.7%
CCc1ccc(NC(=O)CS(=O)CC(=O)NCCCc2ccccc2)cc1 (stereo not drawn) | 93.4% (active)
C[C@@H]1CN([C@H](C)CO)C(=O)c2cc(NC(=O)NC3CCCCC3)ccc2O[C@H]1CN(C)S(C)(=O)=O | -8.19%
COc1ccccc1CNC(=O)c1ccc(CS(=O)(=O)c2ccccc2)o1 | -4.06%
CC1CCCCC1NC(=O)C1CCCN1S(=O)(=O)c1cccc2nsnc12 (stereo not drawn) | -9.08%
COc1ccc(C2C3=C(OC(C)=O)c4ccccc4C3=Nc3c2c(=O)n(C)c(=O)n3C)cc1 (stereo not drawn) | -10.3%
O=C1NN(c2ccccc2)C(=O)/C1=C/c1ccc(-c2cccc(C(=O)O)c2)o1 | 52% (active)
CCOc1cc2[nH]c(=S)n(CCCN3CCCC3=O)c(=O)c2cc1OCC | -8.04%
CSCCC(NC(=O)c1ccco1)C(=O)OCC(=O)Nc1ncc(Cl)c(C)c1Cl (stereo not drawn) | 2.12%
O=C(C1CCCO1)N1CCN(S(=O)(=O)c2ccc(Br)cc2)CC1 (stereo not drawn) | -5.02%
O=C(CSc1ncn[nH]1)Nc1ccnc2ccccc12 | -9.75%
Cc1ccc(NC(=O)CN(C)C(=O)c2ccc(Br)o2)cc1 | 1.38%
COc1cccc(/C=N/NC(=O)c2[nH]nc3c2CCc2ccccc2-3)c1O | 89% (active)
CC1CCCCC1NC(=O)c1cn(C)c2ccc(S(=O)(=O)N3CCOCC3)cc2c1=O (stereo not drawn) | -8.17%
Cc1cc(=O)oc2c1c(C)nn2-c1ccc(Cl)cc1 | -6.94%
O=C(COC(=O)/C=C/c1ccc(Br)o1)Nc1cccc(S(=O)(=O)N2CCOCC2)c1 | 56% (active)
Cc1ccc(S(=O)(=O)Nc2nc(C)cc(-n3nc(C)cc3C)n2)cc1 | 84.1% (active)

SMILES | inhibition
Cc1ccc(NC(=O)c2cc(-c3ccc(C)o3)nc3ccccc23)nc1 | 67.5% (active)
C=CC1=C(C(=O)O)N2C(=O)[C@@H](NC(=O)/C(=N\OCC(=O)O)c3csc(N)n3)[C@H]2SC1 | 71% (active)
NS(=O)(=O)c1cccc(NC(=O)COC(=O)/C=C/c2ccco2)c1 | 26.2%
CC1CCN(C(=O)COC(=O)CCC(=O)c2cccs2)CC1 | 0.96%
Cc1c(CCC(=O)O)c(=O)oc2c(C)c(OCc3ccccc3Cl)ccc12 | 97.5% (active)
COc1cc(/C=C/C2=CC(C)(C)NC(=S)N2)cc(OC)c1OC | 83.9% (active)
CCOC(=O)c1cc2occc2n1CC(=O)N1CCN(C(=O)c2ccco2)CC1 | -2.95%
COc1ccc(OCC(=O)NNC(=O)C2CCC2)cc1 | 0.44%
C/C=C\C=C\C(=O)N1CC2(CC(c3cccc(NC(=O)/C(C)=C\C)c3)=NO2)C[C@H]1C(N)=O (stereo partly drawn) | 34.8%
N#C/C=C/N1CCN(Cc2ccc3c(c2)OCO3)CC1 | -12.3%
COc1ccc(OCc2cc(C(=O)NCC3(C)COC3)no2)c(Cl)c1 | -1.65%
CC(C)(C)c1cc(P(=O)(c2ccccc2)c2ccccc2)ccc1O | 4.5%
O=C1c2ccccc2S(=O)(=O)N1Cc1c(F)cccc1Cl | -6.43%
COc1ccc(Cl)cc1NC(=O)CCS(=O)(=O)c1cc2c(cc1C)NC(=O)CO2 | -1.24%
CC(=O)N1CCN(C(=O)c2cc(-c3ccc(C)o3)nc3ccccc23)CC1 | -8.9%
COc1ccccc1/C=C/C=N/NC(=O)CN1CCN(Cc2ccccc2)CC1 | -7.3%
N#CC1=C(SCc2ccc(C#N)cc2)N=C(N)C(c2nc(-c3ccccc3)cs2)C12CCCCC2 (stereo not drawn) | -1.99%
CC(C)OCC(O)CN1CCN(C(c2ccccc2)c2ccccc2)CC1 (stereo not drawn) | -1.8%
COc1cccc(NC(=O)CN(C)C(=O)/C=C/c2cc(OC)ccc2OC)c1 | -9.57%
Cn1c(=O)c2cc(S(=O)(=O)NCCC(=O)Nc3ccc(F)cc3F)ccc2n(C)c1=O | -3.26%
N=C1C(=O)OCC1c1ccccc1NC(=O)CN1CCCCC1 (stereo not drawn) | -9.11%
Cc1ccc(Cc2nnc(SCC(=O)Nc3ccccc3C)[nH]c2=O)cc1 | 16.3%
COc1ccc2c(C)c(CCC(=O)NC3CC3)c(=O)oc2c1C | -1.31%
COc1ccc(NC(=O)COC(=O)c2n[nH]c3ccccc23)c(OC)c1 | -9.82%

SMILES | inhibition
CN(Cc1ccccc1)C(=O)c1ccc(NC2=NC3CS(=O)(=O)CC3S2)cc1 (stereo not drawn) | -3.86%
NC(=O)CCN1CCN(S(=O)(=O)/C=C/c2ccccc2)CC1 | 5.89%
Nc1ccccc1SC(C[N+](=O)[O-])c1ccccc1 (stereo not drawn) | 2.72%
CN(c1ccccc1)S(=O)(=O)c1ccc(Cl)c(C(=O)OCC(=O)NCc2ccco2)c1 | 81.1% (active)
CC(C)CCN1CCN=C1N(C)C | 0.8%
CCOc1ccccc1Nc1nnc(SCC(=O)NCC2CCCO2)s1 (stereo not drawn) | -9.59%
CC1(C)CC(=O)C2=C(C1)NCN(CCCN1CCOCC1)C2 | -1.79%
O=C(O)c1ccn(COc2ccc(Br)cc2)n1 | -2.51%
CC/C(=C(/c1ccccc1)c1ccc(OCC[N+](C)(C)C)cc1)c1ccccc1 | 67.4% (active)
Cc1coc2cc3oc(=O)c(CCC(=O)O)c(C)c3cc12 | -1.97%
CCCn1nc(C(=O)NNC(=O)CCOc2ccccc2OCC)c2ccccc2c1=O | -1.1%
Cc1ccc(N=Cc2c(O)n(-c3nccs3)c(=O)c3ccccc23)c(C)c1 | 51.3% (active)
Cc1ccc(COC(=O)CN2C(=O)NC3(CCCC3)C2=O)cc1 | -2.24%
C[C@]1(C(=O)NCCc2c[nH]c3ccccc23)C=C[C@@H](Cc2ccccc2)N1C(=O)c1ccccc1 | -5.17%
COc1ccc(CN2CCC(n3nccc3NC(=O)CCCc3ccccc3)CC2)cc1C | 6.87%
COc1cccc(Cn2cc(/C=N/NC(=O)c3cc(O)cc(O)c3)c3ccccc32)c1 | -15.4%
Cc1ccc(CNC(=O)CCNC(=O)Cn2ccc3ccccc3c2=O)cc1 | -12.1%
O=C(OCC(=O)N1CCN(C(=O)c2ccco2)CC1)c1ccc(Cl)c(Cl)c1 | -3.89%
CNC1(c2nnnn2-c2c(C)cccc2C)CCOC(C)(C)C1 (stereo not drawn) | -10.7%
CCNc1ccc(C(=O)OCC(=O)N2c3ccccc3NC(=O)C2(C)C)cc1[N+](=O)[O-] | -9.83%
CC1(C)CC(CNCCC(c2ccc(F)cc2)c2ccco2)CCO1 (stereo not drawn) | -5.21%
CN(c1ccccc1)S(=O)(=O)c1ccc(Cl)c(C(=O)OCC(N)=O)c1 | -10.7%
C=CCn1cc(C(=O)NCc2ccc(Cl)cc2)c(=O)c2cc(S(=O)(=O)N(CC)CC)ccc21 | -4.15%
COc1ccc(NS(=O)(=O)c2ccc(N3CCN(CCO)CC3)c([N+](=O)[O-])c2)cc1 | -2.43%

SMILES | inhibition
COc1ccccc1OCCOc1ccc(/C=C2\C(=N)N3N=C(C)SC3=NC2=O)cc1 | -7.04%
O=C(NN=Cc1ccccc1O)NN=Cc1ccccc1O | 85.7% (active)
Cc1cc(C)nc(NS(=O)(=O)c2ccc(N3C(=O)C4CCCCC4C3=O)cc2)n1 (stereo not drawn) | -3.6%
CCOc1ccc(C(=O)CCN2CCOCC2)cc1 | -2.17%
CC(C)CCN1CCC(C)(NC(=O)c2ccccc2)C1=O (stereo not drawn) | 5.05%
O=C(/C=C/c1cccc([N+](=O)[O-])c1)NCCSCc1ccco1 | -5.27%
CCn1cc(CN2CCC(C(=O)Nc3cccc(-c4cccc(Cl)c4)c3)CC2)c(C)n1 | -4.7%
CCCc1cc(=O)[nH]c(SCC(=O)Nc2ccc(C(=O)Nc3ccccc3OC)cc2)n1 | -2.71%
Cc1cc(O)c(C2(O)C(=O)Nc3ccccc32)cc1C (stereo not drawn) | 2.83%
CCOC(=O)c1cccc(NC(=O)c2ccc(F)cc2F)c1 | -7.13%
CCOC(=O)C1CCCN(C(=O)CN(c2ccc(OC)cc2)S(=O)(=O)c2c(C)noc2C)C1 (stereo not drawn) | 57.4% (active)
C#CCOc1ccc(/C=C2/C(=O)NN(c3ccccc3)C2=O)cc1OC | -4.73%
CCNC(=S)NNC(=O)c1ccc2ncccc2c1 | -9.05%
CCOc1ccccc1/C=c1\sc2nc(-c3ccco3)nn2c1=O | 78% (active)
O=C(N/N=C/c1ccccc1O)/C(=C/c1ccccc1)CCO | -13.2%
Brc1ccc(-c2nnc(-c3ccccc3)o2)o1 | 2.87%
O=C(N/N=C/c1ccco1)c1csc2c1CCCC2 | 0.11%
Cc1ccc(C2(C)NC(=O)N(CC(=O)N3CC(=O)Nc4ccccc43)C2=O)cc1 (stereo not drawn) | -4.98%
CCOC(=O)N1CCN(c2c(NCCN3CCN(c4ccccc4F)CC3)c(=O)c2=O)CC1 | -8.45%
Cc1ccc(C(=O)Nc2sc(Cc3ccc4c(c3)OCO4)c(C)c2C(N)=O)cc1 | -8.44%
O=C(Nc1cccnc1)c1cc2cc(Br)ccc2oc1=O | 101% (active)
